According to publication PMC7717620 (Nucleosides, nucleotides & nucleic acids, 2019):
Entries after “also recorded” stand apart in the source; their conditions may differ.

Experiments:
various cell lines = conditions: up to 100 μM; cited from earlier work
primary dog hepatocytes = experiment: intracellular metabolism in primary dog hepatocytes; type: in vitro ADME; conditions: 50 μM, 4 h
Huh-7 cells = experiment: intracellular metabolism in Huh-7 cells; type: in vitro ADME, human; conditions: Huh-7, 50 μM, 4 h
primary rat hepatocytes = experiment: intracellular metabolism in primary rat hepatocytes; type: in vitro ADME; conditions: 50 μM, 4 h
human cardiomyocytes [1] = experiment: recording of human cardiomyocyte beating patterns; type: cell-based
[2] = test system: primary monkey hepatocytes; experiment: intracellular metabolism in primary monkey hepatocytes; type: in vitro ADME; conditions: 50 μM, 4 h
HepG2 cells [3] = experiment: intracellular metabolism in HepG2 cells; type: in vitro ADME, human; conditions: HepG2, 50 μM, 4 h
[4] = test system: primary human hepatocytes; experiment: intracellular metabolism in primary human hepatocytes; type: in vitro ADME; conditions: 50 μM, 4 h
HepG2 cells [5] = conditions: up to 50 μM; cited from earlier work
[6] = single dose escalation and seven day repeat dosing in rats; conditions: rat, in vivo
[7] = test system: primary mouse hepatocytes; experiment: intracellular metabolism in primary mouse hepatocytes; type: in vitro ADME; conditions: 50 μM, 4 h
human cardiomyocytes [8] = experiment: cellular accumulation and metabolism in human cardiomyocytes; type: in vitro ADME; conditions: 10 μM
[9] = single dose escalation and seven day repeat dosing in dogs; conditions: dog, in vivo
[10] = test system: HCV genotype 1 b RNA replication; experiment: subgenomic HCV replicon system, inhibition of HCV RNA replication in Huh-7 cells; type: cell-based, hepatitis C virus; conditions: HCV genotype 1 b subgenomic replicon
Procedure, shortened: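 HCV genotype 1b subgenomic replicon in Huh-7 cells. HCV RNA and cellular ribosomal RNA were extracted and amplified, so replication and cytotoxicity were read in the same cells.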

CC(C)OC(=O)CCc1ccccc1OP(=O)(N[C@@H](C)C(=O)OC(C)C)OC[C@H]1O[C@@H](n2cnc3c(N)nc(N)nc32)[C@](C)(O)[C@@H]1O (stereo partly drawn) [DAPN-PD, Isopropyl 3-(2-(((((2R,3R,4R,5R)-5-(2,6-diamino-9H-purin-9-yl)-3,4-dihydroxy-4-methyltetrahydrofuran-2-yl)methoxy)(((S)-1-isopropoxy-1-oxopropan-2-yl)amino)phosphoryl)oxy)phenyl)propanoate]
in vitro cytotoxicity in various cell lines (various cell lines): no in vitro cytotoxicity
Intracellular concentration: Prodrugs (primary dog hepatocytes): 6.3 ± 1.5 pmol/10^6 cells
Intracellular concentration: Prodrugs (Huh-7 cells): 170 ± 4 pmol/10^6 cells
Intracellular concentration: Prodrugs (primary rat hepatocytes): 0.90 ± 0.50 pmol/10^6 cells
Beating rate of human cardiomyocytes (human cardiomyocytes [1]; 2 μM, 2 h): 33.5 ± 0.7 beats/minute
Beating rate of human cardiomyocytes (human cardiomyocytes [1]; 2 μM, 4 h): 34.0 ± 0 beats/minute
Beating rate of human cardiomyocytes (human cardiomyocytes [1]; 2 μM, 8 h): 37.0 ± 0 beats/minute
Beating rate of human cardiomyocytes (human cardiomyocytes [1]; 2 μM, 12 h): 36.0 ± 0 beats/minute
Beating rate of human cardiomyocytes (human cardiomyocytes [1]; 2 μM, 24 h): 34.0 ± 1.4 beats/minute
Beating rate of human cardiomyocytes (human cardiomyocytes [1]; 2 μM, 48 h): 27.5 ± 0.7 beats/minute
change in beating rate or rhythm of cardiomyocytes (observation) (human cardiomyocytes [1]; 2 μM, up to 48 h): did not observe beating changes
Beating rate of human cardiomyocytes (human cardiomyocytes [1]; 10 μM, 2 h): 24.5 ± 0.7 beats/minute
Beating rate of human cardiomyocytes (human cardiomyocytes [1]; 10 μM, 4 h): 23.5 ± 0.7 beats/minute
Beating rate of human cardiomyocytes (human cardiomyocytes [1]; 10 μM, 8 h): 26.0 ± 1.4 beats/minute
Beating rate of human cardiomyocytes (human cardiomyocytes [1]; 10 μM, 12 h): 25.5 ± 0.7 beats/minute
Beating rate of human cardiomyocytes (human cardiomyocytes [1]; 10 μM, 24 h): 25.5 ± 0.7 beats/minute
Beating rate of human cardiomyocytes (human cardiomyocytes [1]; 10 μM, 48 h): 25.5 ± 0.7 beats/minute
change in beating rate or rhythm of cardiomyocytes (observation) (human cardiomyocytes [1]; 10 μM, up to 48 h): changes to both beat rate and rhythm were noted; also recorded: caused the beat rate to decrease
Beating rate of human cardiomyocytes (human cardiomyocytes [1]; 50 μM, 2 h): 21.5 ± 0.7 beats/minute
Beating rate of human cardiomyocytes (human cardiomyocytes [1]; 50 μM, 4 h): 21.0 ± 0 beats/minute
Beating rate of human cardiomyocytes (human cardiomyocytes [1]; 50 μM, 8 h): 22.0 ± 0 beats/minute
Beating rate of human cardiomyocytes (human cardiomyocytes [1]; 50 μM, 12 h): 21.0 ± 0 beats/minute
Beating rate of human cardiomyocytes (human cardiomyocytes [1]; 50 μM, 24 h): 19.0 ± 0 beats/minute
Beating rate of human cardiomyocytes (human cardiomyocytes [1]; 50 μM, 48 h): 17.0 ± 0 beats/minute
rhythm of cardiomyocytes (observation) (human cardiomyocytes [1]; 10 and 50 μM): altered and irregular
change in beating rate of cardiomyocytes (observation) (human cardiomyocytes [1]; 10 and 50 μM, up to 48 h): the beating rate dropped within 2 h then remained at a reduced rate out to 48 h
Intracellular concentration: Prodrugs [2]: 160 ± 4 pmol/10^6 cells
Intracellular concentration: Prodrugs (HepG2 cells [3]): 390 ± 33 pmol/10^6 cells
Intracellular concentration: Prodrugs [4]: 70 ± 6 pmol/10^6 cells
mitochondrial toxicity or increase in lactic acid levels (HepG2 cells [5]): no mitochondrial toxicity or increase in lactic acid levels
NOAEL at 7 day [6]: < 40 mg/kg/day
Intracellular concentration: 2’-C-Me-G [7]: BLOQ
Intracellular concentration: Prodrugs [7]: 13 ± 1 pmol/10^6 cells
Intracellular concentration in human cardiomyocytes: Prodrugs (human cardiomyocytes [8]; 4 h): 70 ± 3 pmol/10^6 cells
Intracellular concentration in human cardiomyocytes: Prodrugs (human cardiomyocytes [8]; 8 h): 51 ± 1 pmol/10^6 cells
intact prodrug level, times lower than BMS-986094 (human cardiomyocytes [8]; human cardiomyocytes, 8 h): 16 times
NOAEL at 7 day [9]: < 40 mg/kg/day
Replicon Huh-7 EC50 [10]: sub-micromolar
